Results from ChEMBL document CHEMBL4402612, “Heterodimeric Analogues of the Potent Y1R Antagonist 1229U91, Lacking One of the Pharmacophoric C-Terminal Structures, Retain Potent Y1R Affinity and Show Improved Selectivity over Y4R” (J Med Chem, 2020).
Positions of bridges follow the written chain, without caps; N, C: chain ends. Non-standard residues stand in square brackets, D forms with d. Residues, ends and D or L forms follow the SMILES beside them. Chains are numbered I, II in the order given. Dap = NC[C@H](N)C(=O)O

Legend:
[1] = biological target: T1, Neuropeptide Y receptor type 1 (Homo sapiens, UniProt P25929); assay: Displacement of (sCy5)-[Lys2 Arg4]-BVD15 from GFP-tagged Y1R in human HEK293T cells assessed as inhibitory constant incubated for 5 mins followed by (sCy5)-[Lys2 Arg4]-BVD15 addition and measured after 30 mins by fluorescence based assay; type: cell-based
T1 sequence (P25929 whole entry): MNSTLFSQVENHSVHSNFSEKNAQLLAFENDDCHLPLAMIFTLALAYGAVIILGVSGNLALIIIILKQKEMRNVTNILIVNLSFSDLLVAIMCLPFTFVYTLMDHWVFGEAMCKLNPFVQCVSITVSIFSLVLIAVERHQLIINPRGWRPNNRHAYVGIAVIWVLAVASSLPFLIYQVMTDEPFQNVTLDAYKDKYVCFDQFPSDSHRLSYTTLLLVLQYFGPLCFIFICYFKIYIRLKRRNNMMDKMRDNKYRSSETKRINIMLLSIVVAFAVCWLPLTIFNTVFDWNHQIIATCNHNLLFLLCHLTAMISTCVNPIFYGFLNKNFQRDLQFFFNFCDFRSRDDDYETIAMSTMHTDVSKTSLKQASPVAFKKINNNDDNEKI

[2] = biological target: T2, Neuropeptide Y receptor type 4 (Homo sapiens, UniProt P50391); assay: Agonist activity at Y4R in human HEK293T cells assessed as increase in beta-arrestin recruitment incubated for 60 mins by Hoechst 33342 dye based fluorescence analysis relative to pancreatic polypeptide
T2 sequence (P50391 whole entry): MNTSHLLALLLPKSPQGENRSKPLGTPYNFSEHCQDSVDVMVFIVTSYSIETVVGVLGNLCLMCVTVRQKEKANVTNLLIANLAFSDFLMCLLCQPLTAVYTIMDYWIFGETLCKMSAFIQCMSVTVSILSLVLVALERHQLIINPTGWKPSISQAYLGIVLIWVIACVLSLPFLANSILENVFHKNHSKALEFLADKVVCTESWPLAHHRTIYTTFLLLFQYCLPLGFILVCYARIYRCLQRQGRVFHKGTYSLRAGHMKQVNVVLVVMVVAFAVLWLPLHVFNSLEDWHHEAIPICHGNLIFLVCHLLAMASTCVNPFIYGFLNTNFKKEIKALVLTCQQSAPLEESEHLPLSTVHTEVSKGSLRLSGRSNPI

[3] = biological target: T2, Neuropeptide Y receptor type 4; assay: Displacement of (sCy5)-[Lys2 Arg4]-BVD15 from GFP-tagged Y4R in human HEK293T cells assessed as inhibitory constant incubated for 5 mins followed by (sCy5)-[Lys2 Arg4]-BVD15 addition and measured after 30 mins by fluorescence based assay; type: cell-based
Outline: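 Competitors (10^-10–10^-6 M) added in HBSS/0.1% BSA with H33342 for 5 min, then 100 nM final (sCy5)-[Lys²Arg⁴]-BVD15 for 30 min at 37 °C. Washed and imaged confocally; granule counts per cell. Non-specific binding with 100 nM PP.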

Homo sapiens = species on record: Homo sapiens; assay: Selectivity index, ratio of Ki of GFP-tagged Y4R in human HEK293T cells to Ki GFP-tagged Y1R in human HEK293T cells; type: cell-based
Outline: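 Ratio of mean Ki values, Y4/Y1, from whole-cell competition binding in tetracycline-induced 293TR Y1-GFP or Y4-GFP cells. Tracer was 100 nM (sCy5)-[Lys²Arg⁴]-BVD15, added after 5 min competitor preincubation, then 30 min at 37 °C, with imaging read-out.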

[4] = biological target: T2, Neuropeptide Y receptor type 4; assay: Agonist activity at Y4R in human HEK293T cells assessed as increase in beta-arrestin recruitment incubated for 60 mins by Hoechst 33342 dye based fluorescence analysis
[5] = biological target: T3, Neuropeptide Y receptor type 1 (Homo sapiens) (UniProt P25929); assay: Potency index, ratio of Ki of compound to Ki of 1229U91 for displacement of (sCy5)-[Lys2 Arg4]-BVD15 from GFP-tagged Y1R in human HEK293T cells assessed as inhibitory constant incubated for 5 mins followed by (sCy5)-[Lys2 Arg4]-BVD15 addition and measured after 30 mins by fluorescence based assay
T3 sequence (whole entry): T1 sequence (P25929 whole entry)

Question: `CC[C@H](C)[C@H](N)C(=O)N[C@H]1CCC(=O)NC[C@@H](C(=O)N[C@@H](Cc2ccc(O)cc2)C(=O)N[C@@H](CCCNC(=N)N)C(=O)N[C@@H](CC(C)C)C(=O)N[C@@H](CCCNC(=N)N)C(=O)N[C@@H](Cc2ccc(O)cc2)C(N)=O)NC(=O)[C@@H]2CCCN2C(=O)[C@@H](NC(=O)[C@@H](N)[C@@H](C)CC)CCC(=O)NC[C@@H](C(=O)N[C@@H](Cc2ccc(O)cc2)C(=O)N[C@@H](C)C(=O)N[C@@H](CC(C)C)C(=O)N[C@@H](CCCNC(=N)N)C(=O)N[C@@H](Cc2ccc(O)cc2)C(N)=O)NC(=O)[C@@H]2CCCN2C1=O` (I: H-IEP[Dap]YALRY-NH2 / II: H-IEP[Dap]YRLRY-NH2; amide I:2-II:4, I:4-II:2) was tested. Which Ki [1] did it give?
Answer: 0.575 nM

Question: And the Rmax [2]?
Answer: 49.1%

Question: And the Ki [3]?
Answer: 245 nM

Question: And the Ratio Ki (Homo sapiens)?
Answer: 419

Question: What about the EC50 [4] of the same compound?
Answer: 7.59 nM

Question: And the Ki ratio [5]?
Answer: 2
